Cneo AK release: causes C. neoformans cell lysis | 360,000 compounds, 0.2% hits | lysis activity, % at 15 µM | adenylate kinase release luminescence, 4 h; normalised: neutral wells 0, clomiphene wells 100 | AID 651654;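 active = mean lysis activity across replicates of at least 80%, whatever share of replicates individually reach that level; inactive = mean lysis activity below 80%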
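read-out = cell lysis signal | test system = log-phase Cryptococcus neoformans yeast cells | input = cells at 5 × 10^6 per mL | medium = fresh YPD growth medium | signal = luminescent adenylate kinase detection reagent | timing = 4 h at 37 °C static, read 1 h later | dosing = single dose | controls = Clomiphene as positive lysis control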
rRNA inh HTS: selective bacterial rRNA inhibition in E. coli | E. coli WT GFP vs humanized-ribosome RFP mutants, fluorescence, 24 h; hits give low values; DMSO median 0, no signal -100 | GFP signal change (wild-type ribosome), % (no concentration beside the values) | 350,000 compounds, 1.6% hits | AID 720706;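 active = significant combined selectivity score with lowered wild-type GFP, culture density cut under 30%, mutant RFP and density less affected; inactive = any of these conditions unmet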
CR mimetic SO: lowers age-related superoxide in aged yeast cells; AID 2690; 330,000 compounds, 0.18% hits; superoxide response (% of plate mean), % at 10 µM; S. cerevisiae aged cells, superoxide DHE fluorescence; hits give low values;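 active = superoxide response under a set limit, about three screen SD below normal, cut at about 65% in these data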;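 also: yeast aged for seven days with compound at 30 °C before DHE staining; 100% = average MFI of all compound-treated wells on the plate with controls excluded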
PglD DTNB: inhibitors of Campylobacter jejuni PglD acetyltransferase; AID 602405; purified PglD enzyme, DTNB colorimetric CoA detection; inhibition, % at 12.5 µM; 360,000 compounds, 0.098% hits; in the data active = inhibition above about 16%, passing the limit was not always enough; inconclusive = no clear call, values can overlap the other calls
SUMO Mot1 rescue: SUMOylation pathway inhibition by Mot1-301 growth rescue; 320,000 compounds, 1% hits; AID 2716; S. cerevisiae Mot1-301 growth rescue, ATP luminescence, 38.5C; percent above DMSO median, 100 means doubled; growth rescue, % at 18.8 µM;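 active = every valid replicate shows activation above 250% relative to neutral control wells; inactive = the rest, any valid replicate at or below 250%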;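 also: OY570 slx delta 5 strain wells were the positive control but not used for scaling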
HepG2 tox: HepG2 cell cytotoxicity | shares compounds with rRNA inh HTS | HepG2 viability, ATP luminescence, 72 h | activity change, negative = cytotoxicity, unspecified at 26 µM | 30 tested, under 10 active | AID 743480;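 active = compounds whose fitted half-maximal signal-loss concentration is at most twice their highest valid dose; inconclusive = flat curve with 30 to 70% signal loss, or poor fit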
AID977621: wild-type E. coli growth inhibition versus H69 humanized strain – H69 mutant RFP, wild-type GFP, cherry-pick, dose response; shares compounds with rRNA inh HTS; fluorescence, 24 h; activity change, negative = inhibition at 50 µM; 1,900 tested, under 10 active; AID 977621;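 active = Wild-type ribosome reporter drop at least double the humanized mutant ribosome reporter drop, growth loss under a set limit; inconclusive = no clear call, values can overlap the other calls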;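 also: wild-type GFP and H69 mutant RFP strains grown together 50/50 in each well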
AID977628: growth of wild-type and h24-humanized E. coli strains – h24 mutant RFP vs wild-type GFP, cherry-pick, dose response. E. coli WT GFP strain growth, fluorescence, 24 h. 1,900 tested, under 10 active. activity change, negative = inhibition at 50 µM. shares compounds with rRNA inh HTS;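 active = compound lowering the normal-ribosome reporter at least twice as much as the humanized-ribosome reporter, growth loss under a set limit; inconclusive = no clear call, values can overlap the other calls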;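 also: wild-type GFP and h24 humanized RFP strains co-cultured 1 to 1 per well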
* = called active by the depositor; ? = inconclusive; · = not tested or not shown. This is a sample that favours compounds with a hit; in the whole collection about 2.2% have one here.

SMILES	Cneo AK release	rRNA inh HTS	CR mimetic SO	PglD DTNB	SUMO Mot1 rescue	AID977621	AID977628	others
CCCOC(=O)c1ccc(NC(=O)c2nc3nc(C)cc(C)n3n2)cc1	-2	-23*	104	5	-12	1.3	-7.8
COc1ccc(-c2csc(NC(=O)CS(=O)(=O)c3ccccc3)n2)c(OC)c1	1	·	·	-1	·	·	·
CC(C)(C)C1CCC(OC(=O)C[N+]2(C)CCCCC2)CC1 (stereo not given)	·	-17*	88	·	32	-2.7	-5.8
CO[C@@H]1CN(C)C(=O)c2cc(NS(=O)(=O)CC(F)(F)F)ccc2OC[C@@H](C)N(Cc2cccnc2)C[C@@H]1C	-1	-1	·	1	·	·	·
Cc1cc(-c2n[nH]c(=S)n2/N=C/c2cccs2)n[nH]1	·	·	82	·	-19	·	·
NC(=O)c1ccsc1NC(=O)COC(=O)Cc1ccc(F)cc1	0	-20*	·	-2	·	?	-1.7
COCC(=O)N(C)C[C@H]1Oc2ncc(C#CCC3CCCC3)cc2C(=O)N([C@H](C)CO)C[C@H]1C	-1	2	·	2	·	·	·
Cc1cc(C)cc(NS(=O)(=O)c2c(C(=O)N3CCCCCC3)c(C)n(C)c2C)c1	1	-29*	86	-2	1	-5.3	-7.1
C=CC(=O)Nc1sc2c(c1C(N)=O)CCCC2	-2	-4	82	5	8	·	·
Cc1cccc(N/C=C/C(=C(C#N)C#N)N(C)C)c1	·	·	113	·	-6	·	·
O=C(c1ccccc1)C1CN(Cc2ccccc2)CCC1(O)c1ccccc1 (stereo not given)	0	-18*	84	-4	-5	-0.75	·
O=S(=O)(N[C@H]1CC[C@@H](CCNS(=O)(=O)c2ccccc2Cl)O[C@H]1CO)c1ccccc1	3	-2	·	5	·	·	·
c1ccc(C2=NN(c3ccccc3)CC2)cc1	-1	0	93	3	149	·	·
COc1ccc(S(=O)(=O)Nc2ccc3c(c2)C(=O)N([C@@H](C)CO)C[C@@H](C)[C@H](CN(C)C(=O)Nc2ccccc2)O3)cc1	-3	4	·	2	·	·	·
COc1ccccc1NC(=O)COC(=O)Cc1c[nH]c2ccccc12	1	-17*	104	1	-9	4.4	-4.5
O=C(NNC(=O)c1cccc([N+](=O)[O-])c1)c1ccncc1	·	14	104	·	-9	·	·
CCN(CC)S(=O)(=O)c1cccc(NC(=O)CNc2cccc(S(=O)(=O)N3CCCC3)c2)c1	1	-23*	101	-6	-7	-24	·
Cc1ccc(NC(=O)C[n+]2cc(-c3ccccc3)n3c2CCC3)cc1	4	-40*	102	-1	-10	4.9	?
COc1cccc(-c2ccc(SCc3ccccn3)nn2)c1	·	-23*	82	·	-22	·	?
Cc1ccc2sc(N(CCCN(C)C)C(=O)c3ccc(S(=O)(=O)N4CCc5ccccc5C4)cc3)nc2c1C	-2	-29*	110	-4	-13	-1.3	-1.3
O=C(Nc1ccc(Cl)c(Cl)c1)N[C@@H]1CC[C@@H](CCn2cc(C3CCCCC3)nn2)O[C@H]1CO	-1	-42*	·	0	·	?	?
COc1cccc(CNC(=O)CNC(=S)N(Cc2ccccc2)Cc2ccccc2F)c1	·	-25	·	·	·	·	·
Cc1cc(SCC(=O)c2cccs2)n2nc(C)c(-c3ccc(Cl)cc3)c2n1	·	-31*	106	·	-12	-1.6	-1.9
COCCN(C(=O)c1ccccc1F)c1nnc(-c2ccc(OC)cc2)s1	-2	-24*	92	-13	-1	1.6	?
COc1ccc(S(=O)(=O)N[C@H]2C=C[C@@H](CC(=O)NCc3ccccc3F)O[C@H]2CO)cc1	0	-4	·	1	·	·	·
SMILES	Cneo AK release	rRNA inh HTS	CR mimetic SO	PglD DTNB	SUMO Mot1 rescue	AID977621	AID977628	others
O=C(CN1CCOCC1)NCC[C@@H]1CC[C@H](NC(=O)Nc2ccc(Cl)cc2)[C@@H](CO)O1	3	0	·	-2	·	·	·
CCOC(=O)c1ccc(NC(=O)c2ccc(OC(C)C)c(OC)c2)cc1	·	-26*	105	·	66	-3.6	-7.8
C[C@H]1CN([C@@H](C)CO)S(=O)(=O)c2ccc(C#Cc3ccccn3)cc2O[C@@H]1CN(C)Cc1ccc(F)cc1	-3	-2	·	2	·	·	·
Cc1onc(-c2c(Cl)cccc2Cl)c1C(=O)Nc1ccc(Cl)cn1	·	-20*	99	·	-4	-0.98	-3
COc1cccc(S(=O)(=O)Nc2ccc3c(c2)[C@H]2C[C@@H](CC(=O)NCc4cccc(F)c4)O[C@@H](CO)[C@H]2O3)c1	0	-1	·	-1	·	·	·
CCCN1[C@@H]2c3ccc(-c4ccncc4)c(=O)n3C[C@H]1[C@H](CO)[C@H]2C(=O)N1CCCCC1	-5	4	·	3	·	·	·
Cc1ccc(-n2nc(C)c3c(C)c(CCC(=O)O)c(C)nc32)cc1C	0	-26*	101	4	255	-15	·
COc1ccc(CN(C)C[C@@H]2OCCCC[C@@H](C)Oc3ccc(NC(=O)CCCN(C)C)cc3C(=O)N([C@@H](C)CO)C[C@@H]2C)cc1	·	4	·	·	·	·	·
O=C(NCCCN1CCCC1=O)Nc1ccc(Cl)cc1Cl	2	0	105	12	199	·	·
Nc1ccc(C(=O)OCCCc2nc3cc4ccccc4cc3[nH]2)cc1	-3	-17*	101	0	267	0.46	-0.53
O=C(Cn1c2[n+](c3ccc(C(F)(F)F)cc31)CCCCC2)Nc1ccccc1	·	-24	96	·	-2	·	·
CCC1(c2ccccc2)NC(=O)N(CC(=O)N(C)CC(=O)Nc2c(C)cccc2C)C1=O (stereo not given)	-3	0	97	6	31	·	·
Cc1ccccc1NS(=O)(=O)c1cc(C(=O)NCCC2=CCCCC2)ccc1C	20	-17*	107	0	3	-1.9	?
C[C@@H]1CN([C@H](C)CO)C(=O)Cc2cc(NC(=O)c3ccncc3)ccc2O[C@H]1CN(C)S(=O)(=O)c1ccccc1	-49	1	·	-2	·	·	·
COc1ccc2[nH]c3c(=O)n(CCCCC(=O)NCCC(C)C)c(=S)[nH]c3c2c1	·	-25*	110	·	·	·	·	HepG2 tox=11

High-throughput results (PubChem BioAssay)
